{
  "source": "paper PMC7944986",
  "about": "(Journal for Immunotherapy of Cancer, 2021)",
  "type_in_all_cases": "in vivo, human",
  "key": {"[1]": {"test": "Durvalumab immunogenicity", "details": "durvalumab 1500 mg Q4W in combination with galunisertib"}, "[2]": {"system": "patients with recurrent or refractory metastatic pancreatic cancer", "test": "Dose finding, modified 3+3", "details": "co-administered with durvalumab 1500 mg Q4W; days 1–14 of a 28-day cycle", "method_in_brief": "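Oral galunisertib was given on days 1–14 in escalating cohorts of 50 mg once daily, then 50, 80 or 150 mg twice daily, with durvalumab infused IV over 60 min. Cohorts of three expanded to six after one DLT in cycle 1 (28 days). DLT criteria: grade 4 haematological AE, febrile neutropenia, grade 3–4 irAE or non-haematological AE, <75% planned dose, or >2-week delay. MTD: DLT in <2 of six; otherwise RP2D = maximum study dose.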"}, "[3]": {"test": "Steady-state galunisertib plasma pharmacokinetics", "details": "for AUC / Cmax: human, plasma, oral, geometric mean (CV %), steady state; for AUC: AUC(0-tau)"}},
  "note": "“Also recorded” adds a separate entry of the source.",
  "data": [
    {"molecule": "durvalumab", "values": [
      {"measurement": "Anti-drug antibodies against durvalumab", "setting": "[1]", "value": "No anti-drug antibodies against durvalumab were detected; also recorded: immunogenicity was not observed"}
    ]},
    {"molecule": "Cc1cccc(-c2nn3c(c2-c2ccnc4ccc(C(N)=O)cc24)CCC3)n1", "note": "[Galunisertib, galunisertib]", "values": [
      {"measurement": "Recommended phase II dose (RP2D) of galunisertib", "setting": "[2]", "value": 150, "unit": "mg two times per day"},
      {"measurement": "Time to maximum plasma concentration (mean concentration versus time profiles)", "setting": "[3]; galunisertib 50, 80, and 150 mg two times per day", "value": "≤ 4", "unit": "h"},
      {"measurement": "AUC", "setting": "[3]; tau=12 hours, galunisertib 50 mg two times per day + durvalumab 1500 mg Q4W", "value": 813, "unit": "ng·h/mL"},
      {"measurement": "AUC", "setting": "[3]; tau=12 hours, galunisertib 80 mg two times per day + durvalumab 1500 mg Q4W", "value": 3150, "unit": "ng·h/mL"},
      {"measurement": "AUC", "setting": "[3]; tau=12 hours, galunisertib 150 mg two times per day + durvalumab 1500 mg Q4W", "value": 6120, "unit": "ng·h/mL"},
      {"measurement": "AUC", "setting": "[3]; tau=24 hours, galunisertib 50 mg one time per day + durvalumab 1500 mg Q4W", "value": 1630, "unit": "ng·h/mL"},
      {"measurement": "Cmax", "setting": "[3]; galunisertib 50 mg one time per day + durvalumab 1500 mg Q4W", "value": 424, "unit": "ng/mL"},
      {"measurement": "Cmax", "setting": "[3]; galunisertib 80 mg two times per day + durvalumab 1500 mg Q4W", "value": 612, "unit": "ng/mL"},
      {"measurement": "Cmax", "setting": "[3]; galunisertib 150 mg two times per day + durvalumab 1500 mg Q4W", "value": 1070, "unit": "ng/mL"}
    ]}
  ]
}
